Reference: ChEMBL document CHEMBL1811918, “Sesquiterpene and norsesquiterpene derivatives from Sanicula lamelligera and their biological evaluation” (J Nat Prod, 2011)
Residues, ends and D or L forms follow the SMILES beside them. *: point of attachment. Cbz = O=C(OCc1ccccc1)*

system: A549; assay: Cytostatic activity against human A549 cells after […] by MTT assay; format: functional, cell-based; conditions: not given
Summary of the method: (§1)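 MTT viability in human tumor lines exposed to a concentration series for 48 h. Adherent cells were allowed to attach for 12 h before dosing. Suspension cells were seeded immediately before dosing at (1–2) × 10^5 cells/mL. DMSO wells served as negative control and DDP (cisplatin) as positive control. IC50 was calculated from viability.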

Structure (SMILES)	IC50
CC(C)C1=C[C@@H]2[C@H](CC[C@@]2(C)O)[C@@](C)(O)CC1 [GUAIANEDIOL]	> 64.4 µM
C[C@H](/C=C/[C@]12O[C@@]1(C)C[C@@H](O)CC2(C)C)O[C@@H]1O[C@H](CO)[C@@H](O)[C@H](O)[C@H]1O [PHLOMUROSIDE]	> 64.4 µM
CC(C)[C@H]1CC[C@@]2(C)[C@@H]1[C@H]1O[C@@H]2CC[C@@H]1C(=O)O [SANICULAMOID A1]	> 64.4 µM
CC(C)[C@H]1CC[C@@]2(C)[C@@H]1[C@@H]1O[C@]1(CO)CC[C@@H]2O [SANICULAMOID B]	> 64.4 µM
CC(C)(O)[C@H]1C[C@H]2[C@H](CC[C@@]2(C)O)[C@](C)(O)C[C@@H]1O [SANICULAMOID C]	> 64.4 µM
CC(=O)CC[C@@H](C(C)C)[C@@H]1[C@H]2CCC(=O)[C@H]21 [SANICULAMOID D]	> 64.4 µM

system: MCF7; assay: Cytostatic activity against human MCF7 cells after […] by MTT assay; format: functional, cell-based; conditions: not given; summary of the method: as §1

Structure (SMILES)	IC50
CC(C)C1=C[C@@H]2[C@H](CC[C@@]2(C)O)[C@@](C)(O)CC1 [GUAIANEDIOL]	> 64.4 µM
C[C@H](/C=C/[C@]12O[C@@]1(C)C[C@@H](O)CC2(C)C)O[C@@H]1O[C@H](CO)[C@@H](O)[C@H](O)[C@H]1O [PHLOMUROSIDE]	> 64.4 µM
CC(C)[C@H]1CC[C@@]2(C)[C@@H]1[C@H]1O[C@@H]2CC[C@@H]1C(=O)O [SANICULAMOID A1]	> 64.4 µM
CC(C)[C@H]1CC[C@@]2(C)[C@@H]1[C@@H]1O[C@]1(CO)CC[C@@H]2O [SANICULAMOID B]	> 64.4 µM
CC(C)(O)[C@H]1C[C@H]2[C@H](CC[C@@]2(C)O)[C@](C)(O)C[C@@H]1O [SANICULAMOID C]	> 64.4 µM
CC(=O)CC[C@@H](C(C)C)[C@@H]1[C@H]2CCC(=O)[C@H]21 [SANICULAMOID D]	> 64.4 µM

system: not listed separately; assay: Cytotoxicity against human C8166 cells after 3 days by MTT assay; format: cell-based; conditions: not given
Summary of the method: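 C8166 cells were seeded in triplicate with or without a concentration series and held at 37 C for 3 days, with compound-free wells as negative control. Viable cells were quantified by MTT absorbance at 595/630 nm. CC50, the 50% reduction in viable cells, was taken from the dose–response curve.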

Structure (SMILES)	CC50 at 72 h
CC(C)C1=C[C@@H]2[C@H](CC[C@@]2(C)O)[C@@](C)(O)CC1 [GUAIANEDIOL]	> 420 µM
C[C@H](/C=C/[C@]12O[C@@]1(C)C[C@@H](O)CC2(C)C)O[C@@H]1O[C@H](CO)[C@@H](O)[C@H](O)[C@H]1O [PHLOMUROSIDE]	> 258 µM
CC(C)[C@H]1CC[C@@]2(C)[C@@H]1[C@H]1O[C@@H]2CC[C@@H]1C(=O)O [SANICULAMOID A1]	195 µM
CC(C)[C@H]1CC[C@@]2(C)[C@@H]1[C@@H]1O[C@]1(CO)CC[C@@H]2O [SANICULAMOID B]	358 µM
CC(C)(O)[C@H]1C[C@H]2[C@H](CC[C@@]2(C)O)[C@](C)(O)C[C@@H]1O [SANICULAMOID C]	> 368 µM
CC(=O)CC[C@@H](C(C)C)[C@@H]1[C@H]2CCC(=O)[C@H]21 [SANICULAMOID D]	> 450 µM
Cc1cn([C@H]2C[C@H](N=[N+]=[N-])[C@@H](CO)O2)c(=O)[nH]c1=O [ZIDOVUDINE]	4070 µM

system: Human immunodeficiency virus 1; assay: Antiviral activity against Human immunodeficiency virus 1 3B infected in human C8166 cells assessed as numbers of syncytia after 3 days by syncytium counting; conditions: C8166, 72 h

Structure (SMILES)	EC50
CC(C)C1=C[C@@H]2[C@H](CC[C@@]2(C)O)[C@@](C)(O)CC1 [GUAIANEDIOL]	> 420 µM
C[C@H](/C=C/[C@]12O[C@@]1(C)C[C@@H](O)CC2(C)C)O[C@@H]1O[C@H](CO)[C@@H](O)[C@H](O)[C@H]1O [PHLOMUROSIDE]	> 258 µM
CC(C)[C@H]1CC[C@@]2(C)[C@@H]1[C@H]1O[C@@H]2CC[C@@H]1C(=O)O [SANICULAMOID A1]	162 µM
CC(C)[C@H]1CC[C@@]2(C)[C@@H]1[C@@H]1O[C@]1(CO)CC[C@@H]2O [SANICULAMOID B]	126 µM
CC(C)(O)[C@H]1C[C@H]2[C@H](CC[C@@]2(C)O)[C@](C)(O)C[C@@H]1O [SANICULAMOID C]	> 368 µM
CC(=O)CC[C@@H](C(C)C)[C@@H]1[C@H]2CCC(=O)[C@H]21 [SANICULAMOID D]	196 µM

system: Human immunodeficiency virus 1; assay: Antiviral activity against Human immunodeficiency virus 1 3B infected in human C8166 cells assessed as numbers of syncytia after 3 days by MTT assay; format: functional, organism-based; conditions: C8166, 72 h
Summary of the method: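 Compounds at various concentrations were added to C8166 cells (8 × 10^5/mL) infected with HIV-1 IIIB and incubated at 37 C for 3 days. The cytopathic effect was scored by counting syncytia, with AZT as positive control. EC50 came from the percentage of syncytial cells relative to the infected untreated control.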

Structure (SMILES)	EC50
Cc1cn([C@H]2C[C@H](N=[N+]=[N-])[C@@H](CO)O2)c(=O)[nH]c1=O [ZIDOVUDINE]	0.0045 µM

system: RAW264.7; assay: Antiinflammatory against mouse RAW264.7 cells assessed as inhibition of LPS-induced nitric oxide production; format: functional, cell-based; conditions: not given
Summary of the method: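 Nitric oxide production was measured in LPS-stimulated RAW 264.7 macrophages, with DMSO wells as negative control and MG-132 as positive control. IC50 was derived.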

Structure (SMILES)	IC50
CC(C)C1=C[C@@H]2[C@H](CC[C@@]2(C)O)[C@@](C)(O)CC1 [GUAIANEDIOL]	> 64.4 µM
CC(C)C[C@@H](C=O)NC(=O)[C@H](CC(C)C)NC(=O)[C@H](CC(C)C)NC(=O)OCc1ccccc1 [MG-132] (Cbz-Leu-Leu-Leu-aldehyde)	0.439 µM
C[C@H](/C=C/[C@]12O[C@@]1(C)C[C@@H](O)CC2(C)C)O[C@@H]1O[C@H](CO)[C@@H](O)[C@H](O)[C@H]1O [PHLOMUROSIDE]	> 64.4 µM
CC(C)[C@H]1CC[C@@]2(C)[C@@H]1[C@H]1O[C@@H]2CC[C@@H]1C(=O)O [SANICULAMOID A1]	> 64.4 µM
CC(C)[C@H]1CC[C@@]2(C)[C@@H]1[C@@H]1O[C@]1(CO)CC[C@@H]2O [SANICULAMOID B]	> 64.4 µM
CC(C)(O)[C@H]1C[C@H]2[C@H](CC[C@@]2(C)O)[C@](C)(O)C[C@@H]1O [SANICULAMOID C]	> 64.4 µM
CC(=O)CC[C@@H](C(C)C)[C@@H]1[C@H]2CCC(=O)[C@H]21 [SANICULAMOID D]	> 64.4 µM

system: SMMC-7721; assay: Cytostatic activity against human SMMC7721 cells after […] by MTT assay; format: functional, cell-based; conditions: not given; summary of the method: as §1

Structure (SMILES)	IC50
CC(C)C1=C[C@@H]2[C@H](CC[C@@]2(C)O)[C@@](C)(O)CC1 [GUAIANEDIOL]	> 64.4 µM
C[C@H](/C=C/[C@]12O[C@@]1(C)C[C@@H](O)CC2(C)C)O[C@@H]1O[C@H](CO)[C@@H](O)[C@H](O)[C@H]1O [PHLOMUROSIDE]	> 64.4 µM
CC(C)[C@H]1CC[C@@]2(C)[C@@H]1[C@H]1O[C@@H]2CC[C@@H]1C(=O)O [SANICULAMOID A1]	> 64.4 µM
CC(C)[C@H]1CC[C@@]2(C)[C@@H]1[C@@H]1O[C@]1(CO)CC[C@@H]2O [SANICULAMOID B]	> 64.4 µM
CC(C)(O)[C@H]1C[C@H]2[C@H](CC[C@@]2(C)O)[C@](C)(O)C[C@@H]1O [SANICULAMOID C]	> 64.4 µM
CC(=O)CC[C@@H](C(C)C)[C@@H]1[C@H]2CCC(=O)[C@H]21 [SANICULAMOID D]	> 64.4 µM

system: not listed separately; assay: Therapeutic index, ratio of CC50 for human C8166 cells to EC50 for Human immunodeficiency virus 1 3B infected in human C8166 cells; format: cell-based; conditions: read-out: Ratio CC50/EC50
Summary of the method: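 Ratio of CC50 (MTT viability of uninfected C8166 cells, 3 days, 37 C) to EC50 (syncytium counts in HIV-1 IIIB-infected C8166 cells, 3 days, 37 C).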

Structure (SMILES)	selectivity ratio
CC(C)[C@H]1CC[C@@]2(C)[C@@H]1[C@H]1O[C@@H]2CC[C@@H]1C(=O)O [SANICULAMOID A1]	1.2
CC(C)[C@H]1CC[C@@]2(C)[C@@H]1[C@@H]1O[C@]1(CO)CC[C@@H]2O [SANICULAMOID B]	2.9
CC(=O)CC[C@@H](C(C)C)[C@@H]1[C@H]2CCC(=O)[C@H]21 [SANICULAMOID D]	> 2.3
Cc1cn([C@H]2C[C@H](N=[N+]=[N-])[C@@H](CO)O2)c(=O)[nH]c1=O [ZIDOVUDINE]	214000

system: SW480; assay: Cytostatic activity against human SW480 cells after […] by MTT assay; format: functional, cell-based; conditions: not given; summary of the method: as §1

Structure (SMILES)	IC50
CC(C)C1=C[C@@H]2[C@H](CC[C@@]2(C)O)[C@@](C)(O)CC1 [GUAIANEDIOL]	> 64.4 µM
C[C@H](/C=C/[C@]12O[C@@]1(C)C[C@@H](O)CC2(C)C)O[C@@H]1O[C@H](CO)[C@@H](O)[C@H](O)[C@H]1O [PHLOMUROSIDE]	> 64.4 µM
CC(C)[C@H]1CC[C@@]2(C)[C@@H]1[C@H]1O[C@@H]2CC[C@@H]1C(=O)O [SANICULAMOID A1]	> 64.4 µM
CC(C)[C@H]1CC[C@@]2(C)[C@@H]1[C@@H]1O[C@]1(CO)CC[C@@H]2O [SANICULAMOID B]	> 64.4 µM
CC(C)(O)[C@H]1C[C@H]2[C@H](CC[C@@]2(C)O)[C@](C)(O)C[C@@H]1O [SANICULAMOID C]	> 64.4 µM
CC(=O)CC[C@@H](C(C)C)[C@@H]1[C@H]2CCC(=O)[C@H]21 [SANICULAMOID D]	> 64.4 µM

system: HL-60; assay: Cytostatic activity against human HL60 cells after […] by MTT assay; format: functional, cell-based; conditions: not given; summary of the method: as §1

Structure (SMILES)	IC50
CC(C)C1=C[C@@H]2[C@H](CC[C@@]2(C)O)[C@@](C)(O)CC1 [GUAIANEDIOL]	> 64.4 µM
C[C@H](/C=C/[C@]12O[C@@]1(C)C[C@@H](O)CC2(C)C)O[C@@H]1O[C@H](CO)[C@@H](O)[C@H](O)[C@H]1O [PHLOMUROSIDE]	> 64.4 µM
CC(C)[C@H]1CC[C@@]2(C)[C@@H]1[C@H]1O[C@@H]2CC[C@@H]1C(=O)O [SANICULAMOID A1]	> 64.4 µM
CC(C)[C@H]1CC[C@@]2(C)[C@@H]1[C@@H]1O[C@]1(CO)CC[C@@H]2O [SANICULAMOID B]	> 64.4 µM
CC(C)(O)[C@H]1C[C@H]2[C@H](CC[C@@]2(C)O)[C@](C)(O)C[C@@H]1O [SANICULAMOID C]	> 64.4 µM
CC(=O)CC[C@@H](C(C)C)[C@@H]1[C@H]2CCC(=O)[C@H]21 [SANICULAMOID D]	> 64.4 µM
